Laboratory results: the RNAGym collection of RNA variant scans (doi:10.1126/science.aae0568)
Variants at the floor of the assay were thinned out.

B1: tRNA (parent)
chain: GUUCCGUUGGCGUAAUGGUAACGCGUCUCCCUCCUAAGGAGAAGACUGCGGGUUCGAGUCCCGUACGGAACG

Variants of: B1
Experiment: yeast fitness relative to wild type (ratio to wild type); higher = fitter; tRNA-Arg(CCU), competitive growth, 37 C, YPD
Outline: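 For this measurement, the tRNA-Arg(CCU) gene was varied by chemical synthesis at a 3% per-site mutation rate across 69 sites, and each variant was placed at the native genomic locus in Saccharomyces cerevisiae. The pooled strains went through a 24-hour competition in YPD at 37°C in six parallel replicates, with amplicons from start and end populations read by 100-nucleotide paired-end sequencing. Darwinian fitness relative to wild type followed from the change in each genotype's frequency. Genotypes needed ≥ 100 starting reads, and estimates < 0.5 were set to 0.5.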

Variant | yeast fitness
C5U A14C C46G | 0.561
C5U A15C G23C G56A | ≤ 0.5
C5U A15G C22G G41A A45U U47A C62U | ≤ 0.5
C5G U28G G38C C62G | ≤ 0.5
C5G U35C A69C | 0.551
C5U A21G C24G U28G | ≤ 0.5
C5U A37C G39C | ≤ 0.5
C5U A36G G52C | ≤ 0.5
C5G U19A C30G G39C U53C C55A | ≤ 0.5
C5U A20U A36U | ≤ 0.5
C5G U26C A36C | 0.547
C5U A20G A21G C31U | ≤ 0.5
C5U A15U C29U C31U C34U C66A | ≤ 0.5
C5U A20G C61U | 0.711
C5U A20G U47C | ≤ 0.5
C5G U13A C31G G50A G67A A69G | ≤ 0.5
C5U A15U U35C A45C | ≤ 0.5
C5G U35C G50C G56A A70U | ≤ 0.5
C5G U13C A20C U32G C46U | 0.703
C5U A21U C30G C33U C66A | ≤ 0.5
C5U A40U G56A G67C | ≤ 0.5
C5G U53G A65U | 0.612
C5U A14G U26C C30U A42C C61U | ≤ 0.5
C5G U16A A43G | 0.573

Variant | yeast fitness
C5G U47C U59A | ≤ 0.5
C5U A37U A57U A69C | ≤ 0.5
C5U A15U C55A | ≤ 0.5
C5U A20C C22U A36G G52C | ≤ 0.5
C5G U16A A57U | ≤ 0.5
C5G U13G G18C A21C C60G A65U C66U | ≤ 0.5
C5U A14C G52C A65U | ≤ 0.5
C5U A40C C46A U54A | 0.55
C5G U13G C27U G41A | 0.541
C5G U47C A65C | 0.558
C5U A15G G17C C66U | ≤ 0.5
C5G U26C G44A A69U | ≤ 0.5
C5U A20U U26A A65C G67C | ≤ 0.5
C5U A15U C29U C31U C34U U64C | ≤ 0.5
C5U A21U C30G C60G A70C | ≤ 0.5
C5U A15C C34G A37G A65G | ≤ 0.5
C5G U13A U19A C30U | 0.573
C5G U16A A21C A37C G68A | ≤ 0.5
C5U A15U C27G | ≤ 0.5
C5U A40G A43G C55U | ≤ 0.5
C5U A14G U28C | 0.562
C5G U54C G56A | 0.729
C5U A20C C31A C34G A57G A65U | 0.593
C5U A37C C46G C60U | ≤ 0.5

Variant | yeast fitness
C5U A36U G67A | ≤ 0.5
C5U A20G C31G U47C G48C | ≤ 0.5
C5G U35A G51A | ≤ 0.5
C5U A15U C29U C31U C34U G48C G68A | ≤ 0.5
C5G U13C C34A A57U | ≤ 0.5
C5U A14C A15U G17A U26C A42U A45C G63C G68U | ≤ 0.5
C5U A15U G17A G44C | ≤ 0.5
C5G U35A G63C | ≤ 0.5
C5U A42G A45G C55G | ≤ 0.5
C5G U16A C61U | 0.589
C5G U28G G58C C62U G63C U64G | 0.628
C5U A20C C66U | 0.616
C5U A20C C66A | 0.51
C5U A20C G44C | 0.573
C5U A40C U47C A65U | ≤ 0.5
C5U A14G U16A C30U | ≤ 0.5
C5G U64C | 0.978
C5G U47C C61A G68U | ≤ 0.5
C5G U35A G44C C66U G67U A70G | 0.542
C5G U28G | 0.699
C5G U16A U19G A20C C27U C29U C30U A70U | ≤ 0.5
C5G U16C C33U C66A | ≤ 0.5
C5U A21G C27U A69U | ≤ 0.5
C5G U13C C24U C49U | 0.526

Variant | yeast fitness
C5U A21G | 0.981
C5G U16A C33A | ≤ 0.5
C5U A21G G67A | 0.629
C5G U16C | 0.722
C5U A14U C27G G38C G63A | ≤ 0.5
C5G U13C C31A A43G G50C | ≤ 0.5
C5G U19C G25A | 0.716
C5U A14G C33G A40G C60G | ≤ 0.5
C5U A37G A43C U59C C62U | ≤ 0.5
C5G U13C A20C U32G C46U G58C | ≤ 0.5
C5U A20G A43G A65U | ≤ 0.5
C5U A21C G23A C49A G52A G56C A57C | 0.508
C5U A20C A43G | 0.658
C5G U35C G48C | 0.571
C5U A37U A69U | 0.634
C5G U13C A21C | 0.585
C5U A37G A43C C62U | 0.541
C5U A20U G67A A70G | 0.933
C5U A36C U54A | ≤ 0.5
C5G U35A C60A | ≤ 0.5
C5U A40G G50C A57C G58C | ≤ 0.5
C5U A20C G68C | 0.542
C5U A15C G18A U35C A42G C49A | 0.586
C5U A36C A43G U54A C55G A69U | ≤ 0.5

Variant | yeast fitness
C5U A36U A65U | 0.712
C5U A37C U47C C61U | ≤ 0.5
C5U | 0.987
C5U A37G A45C C61G A70U | ≤ 0.5
C5G U13G C29U G50C U59A | ≤ 0.5
C5G U26C A37G C60A | ≤ 0.5
C5U A20G C24G U26G A37C A57G C66A | ≤ 0.5
C5G U13C | 0.875
C5U A14U A15C | 0.727
C5U A21G C33G G38A C60A | ≤ 0.5
C5U A15G A70U | 0.696
C5U A20G A37G | 0.524
C5G U16A C31G A65U C66A | ≤ 0.5
C5U A36U A45U | ≤ 0.5
C5G U26C G44A C62A | ≤ 0.5
C5U A37U A65G | 0.57
C5U A20U A70U | 0.842
C5U A21C U54C A65U | 0.643
C5G U13C C46U | 0.547
C5G U16A C34G G39C C55A A57C | ≤ 0.5
C5U A15C G18A G23A U35C A42G C49A | ≤ 0.5
C5U A14U C24G | ≤ 0.5
C5U A15G A20C U26C G41C G67C | 0.593
C5G U13C A21C G67A | ≤ 0.5

Variant | yeast fitness
C5U A20U G23C C31U U54C | ≤ 0.5
C5U A40C G48A | 0.592
C5U A15C C34G A40U A43C C49G G50A C60U | 0.583
C5U A40U A42G | ≤ 0.5
C5G U47A C55A | 0.637
C5G U26C C30U C49U A69U | ≤ 0.5
C5U A37U A42U U59A | 0.537
C5G U13G A20U A37G A69U | ≤ 0.5
C5G U13C C22G C29G A45C G68C A69G | ≤ 0.5
C5G U13G C29U A40G C60U A65G C66U | ≤ 0.5
C5U A21G C22G A43U | 0.533
C5U A15U A21G C49U | ≤ 0.5
C5U A21U A57U C60A G68C | 0.566
C5U A15C U32A U47C | ≤ 0.5
C5G U13C A43C | ≤ 0.5
C5G U19C U26A C55U | ≤ 0.5
C5U A21U C30G A70U | 0.651
C5G U53A | 0.658
C5G U53C | 0.866
C5G U16A G48A U54C | 0.701
C5U A21U C30G A42G U59C C66G G68A | ≤ 0.5
C5U A20U A40C | ≤ 0.5
C5G U32A A57G | 0.549
C5U A15C C27U C29U A57C | ≤ 0.5

Variant | yeast fitness
C5G U26C C34G C55A A69U | ≤ 0.5
C5G U32A C62U | 0.532
C5G U32A C62G | ≤ 0.5
C5G U19A A20U G51C | ≤ 0.5
C5G U32C G58C | 0.665
C5G U35A A36C C55A | ≤ 0.5
C5G U59C | 0.852
C5G U59G | 0.62
C5U A20G G44C | 0.764
C5U A42G | 0.728
C5U A42C | 1.01
C5U A20G A37G G67A | ≤ 0.5
C5G U26C A65U | 0.67
C5U A20U C60A | ≤ 0.5
C5U A36G A65G A70C | ≤ 0.5
C5U A21U C30G | 0.632
C5U A40G | 1.01
C5U A40U | 0.833
C5U A21U U64A | ≤ 0.5
C5G U13C A70C | 0.579
C5U A14C A42G A65C | ≤ 0.5
C5U A40U A45G C46U | 0.986
C5U A14U C30U G39C C60A | ≤ 0.5
